Rows were chosen to be rich in hits. Some 0.58% of all compounds tested hit in one or more screens of this group.
TRPML3 agonist: activates the human TRPML3 channel | Q8TDD5 | HEK293 TRPML3-YFP, Fluo-8 calcium fluorescence; 100% = the carbachol control signal | activation, % at 3 µM | hit rate 0.29% among 220,000 | AID 1448;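 active = activation above its plate's cutoff, the mean activation of the plate's test wells plus 3 SD, cut at about 12% in these data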
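Test system – HEK293 line with stable expression of human TRPML3-YFP channel · Control set – carbachol 87 µM final as high control (100%), DMSO as low control (0%) · Signal – Fluo-8 calcium dye fluorescence, ex 470-495, em 515-575 nm · Incubation – 1-h 37 °C dye load, 5-s basal, 120-s post-compound reads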
zfTRPN1 agonist: activates the zebrafish TRPN1 channel | HEK293 zebrafish TRPN1-YFP, Fluo-8 calcium fluorescence; 100% = response to 87 µM carbachol | activation, % at 3 µM | hit rate 0.18% among 220,000;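 active = activation above its plate's cutoff, the mean activation of test wells on that plate plus 3 SD, cut at about 19% in these data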
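Assay system: Zebrafish TRPN1-YFP in HEK293 cells | Incubation: Dye loading 1 h at 37 °C, then 30 min room temperature | Measured by: Kinetic Fluo-8 fluorescence, ex 470-495, em 515-575 nm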
V1R ag counter: V1a receptor agonism, counter-screen for OXTR agonists. CHO-V1R cells, Fluo-8 calcium fluorescence, agonist mode; 0% DMSO, 100% 3 nM vasopressin. activation, % at 3 µM. hit rate 0.25% among 320,000;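 active = activation above the mean activation of all tested compounds plus 3 SD, per screening run, cut at about 20% in these data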;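 also: signal is peak over basal fluorescence ratio across a 100 second FLIPR read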
Target sequence (P37288 whole entry, looked up): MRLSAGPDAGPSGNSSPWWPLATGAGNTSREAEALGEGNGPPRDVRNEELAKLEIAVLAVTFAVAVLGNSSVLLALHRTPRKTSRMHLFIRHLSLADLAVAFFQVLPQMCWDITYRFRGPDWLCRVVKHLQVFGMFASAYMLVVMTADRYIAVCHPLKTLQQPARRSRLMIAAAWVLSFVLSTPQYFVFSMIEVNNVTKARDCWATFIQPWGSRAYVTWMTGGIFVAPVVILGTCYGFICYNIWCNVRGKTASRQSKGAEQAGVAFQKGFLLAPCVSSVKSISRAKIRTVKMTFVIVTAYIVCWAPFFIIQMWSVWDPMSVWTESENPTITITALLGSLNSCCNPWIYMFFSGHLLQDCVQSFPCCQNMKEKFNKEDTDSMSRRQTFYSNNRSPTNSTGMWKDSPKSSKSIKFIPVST
OXTR agonist: agonists of human oxytocin receptor; CHO-OTR cells, Fluo-8 calcium fluorescence; normalized: DMSO 0%, oxytocin 100%; activation, % at 3 µM; hit rate 0.32% among 320,000; AID 2435; P30559;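 active = activation above the mean of all tested compounds plus 3 SD, cutoff set per screening run, cut at about 20% in these data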;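 also: peak over basal fluorescence ratio from a 100 s FLIPR kinetic read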
OXTR potentiator: potentiators of human oxytocin receptor; activation, % at 3 µM; hit rate 0.061% among 320,000; CHO-OTR cells, Fluo-8 calcium fluorescence, potentiator mode; 0% = oxytocin EC15, 100% = EC100; P30559;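 active = activation above that plate's cutoff, the mean activation of tested compounds plus 3 SD, cut at about 6.6% in these data, passing the limit was not always enough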
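Replication – single well per compound, singlicate · Assay system – CHO cell line stably expressing human OTR · Timing – 6 min pre-incubation, 100 s read · Measure – normalized max/min fluorescence ratio, % activation · Doses – 3.0 µM, one dose · Detection – Fluo-8 calcium dye fluorescence · Probe or stimulus – oxytocin near EC15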
OXTR pot cf: confirmation of human oxytocin receptor potentiators; CHO-OTR cells, Fluo-8 calcium fluorescence, potentiation; scaled from low-dose to maximal oxytocin; activation, % at 3 µM; AID 434985; shares compounds with OXTR potentiator; 180 tested, under 10 active;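 active = mean percent activation over triplicates above a cutoff set from solvent-only control plates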;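 also: compounds tested in the presence of an EC15 dose of oxytocin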
Each line names hits and unclear results; the compound was inactive in the other large screens (follow-up assays come after a bar, where shown).

CCOc1ccc(NC(=O)COC(=O)c2ncc(Cl)c(Cl)c2Cl)cc1	none
CCn1cc(C(=O)NCC(OC)OC)c(=O)c2cc(S(=O)(=O)N3CCOCC3)ccc21	OXTR potentiator 13 (no result: TRPML3 agonist, zfTRPN1 agonist) | OXTR pot cf inactive
OCCCc1nc2n(n1)C(c1ccccc1)C=C(c1ccc(F)cc1)N2 (stereo not given)	none
CN(CC(=O)NCc1ccncc1)S(=O)(=O)c1ccc(F)cc1	OXTR potentiator 12 | OXTR pot cf inactive
CCOc1cc(/C=C2\SC(=S)N(NS(=O)(=O)c3ccccc3)C2=O)ccc1O	none (no result: TRPML3 agonist, zfTRPN1 agonist)
O=C(Cc1ccc(Cl)cc1)Nc1cc(S(=O)(=O)N2CCOCC2)ccc1N1CCCC1	none
CN1CCN(c2ccc(NC(=O)c3ccc(-c4ccccc4F)o3)cc2)CC1	none (no result: TRPML3 agonist, zfTRPN1 agonist)
O=C(O)c1ccccc1NC(=O)C1CCCO1 (stereo not given)	OXTR potentiator 12 | OXTR pot cf inactive
Cc1cc(C)n(C(=O)C(C(=O)c2ccccc2)C(C)C)n1 (stereo not given)	OXTR potentiator 11 | OXTR pot cf inactive
COc1ccc(NS(=O)(=O)c2cccc(C(=O)N/N=C/c3cn(-c4ccccc4)nc3-c3ccc(OC)cc3)c2)cc1	OXTR potentiator 8.9 | OXTR pot cf inactive
CCOc1ccc(NC(=O)c2ccc3c(c2)N(Cc2ccc(F)cc2)C(=O)CS3=O)cc1 (stereo not given)	OXTR potentiator 12 | OXTR pot cf inactive
CCCCN(C)CCCNC(=O)C1CC(=O)N(Cc2ccc(OC)cc2)C1 (stereo not given)	none
COc1ccc([N+](=O)[O-])cc1N(CC(=O)Nc1ccccc1C(=O)N1CCCC1)S(C)(=O)=O	none
Cc1ccc(Nc2ccc(-n3ccnc3)nn2)cc1C	none
O=C(NCc1cccc(F)c1)c1cccc2c1C(=O)c1ccc(N3CCC(Cc4ccccc4)CC3)cc1S2(=O)=O	none (no result: TRPML3 agonist, zfTRPN1 agonist)
COC(=O)/C=C1\S/C(=N/N=C/c2ccco2)NC1=O	none
CCN1CCCC1CNC(=O)C(=O)Nc1cccc(OC)c1 (stereo not given)	OXTR potentiator 13 | OXTR pot cf inactive
O=S(=O)(c1ccc(S(=O)(=O)N2CCOCC2)cc1)N1CCCC1	OXTR potentiator 12 | OXTR pot cf inactive
CC1CCCCC1NC(=O)CCS(=O)(=O)c1cc2c(cc1Cl)NC(=O)CO2 (stereo not given)	OXTR potentiator 25 (no result: TRPML3 agonist, zfTRPN1 agonist) | OXTR pot cf inactive
Cc1c(Cl)cccc1NC(=S)NCCc1ccc(S(N)(=O)=O)cc1	none
CNC(=O)c1[nH]cnc1C(=O)N[C@@H](C)C(=O)OCc1ccccc1	none (no result: TRPML3 agonist, zfTRPN1 agonist)
COc1ccc([C@H]2CC(=O)C=C(c3cc(F)ccc3OC)C2)cc1	none (no result: TRPML3 agonist, zfTRPN1 agonist)
O=C(/C=C/c1cccs1)Nc1ccncc1	OXTR potentiator 13 | OXTR pot cf inactive
CCn1c(SCC(=O)Nc2nc(C)cs2)nnc1-c1cccnc1	OXTR potentiator 11 | OXTR pot cf inactive
CC(C)CC1NC(=O)c2cc(Cl)ccc2-n2c1nc1cc(F)ccc1c2=O (stereo not given)	OXTR potentiator 15 (no result: TRPML3 agonist, zfTRPN1 agonist) | OXTR pot cf inactive
CCCCc1ccc(NC(=O)N[C@H](C(=O)O)C(C)CC)cc1 (stereo not given in full)	OXTR potentiator 13 | OXTR pot cf inactive
c1ccc(-c2noc(CSc3nc4ccccc4o3)n2)cc1	OXTR potentiator 13 | OXTR pot cf inactive
CC(Sc1ccc(Cl)cc1)C(=O)NCc1ccc2c(c1)OCO2 (stereo not given)	OXTR potentiator 9.4 | OXTR pot cf inactive
CCOc1ccc(-c2c(C(=O)N/N=C/c3ccc(O)cc3)nnn2-c2nonc2N)cc1	OXTR potentiator 9.6 | OXTR pot cf inactive
CCOc1ccccc1Nc1nc(N)nc(CSc2nncn2C)n1	OXTR potentiator 11 | OXTR pot cf inactive
CCCN(c1nc(C)cc(OC)n1)S(=O)(=O)c1ccccc1	OXTR potentiator 13 | OXTR pot cf inactive
CCOC(=O)/C(C#N)=C/Nc1ccccc1NS(=O)(=O)c1ccc(C)c(C)c1	none
Cc1oc(-c2ccc(Cl)cc2)nc1CS(=O)CC(=O)NCc1ccco1 (stereo not given)	OXTR potentiator 7.9 (no result: TRPML3 agonist, zfTRPN1 agonist) | OXTR pot cf inactive
COc1ccc(NS(=O)(=O)c2cccc(C(=O)N/N=C/c3cn(-c4ccccc4)nc3-c3ccccc3)c2)cc1	none
CCn1c(SCC(=O)Nc2nccs2)nnc1-c1cccnc1	none (no result: TRPML3 agonist, zfTRPN1 agonist)
CN1CC[C@@]2([C@@]34CCN(C)C3Nc3ccccc34)c3ccccc3NC12 (stereo not given in full)	none (no result: TRPML3 agonist, zfTRPN1 agonist)
CCOc1ccc(-n2cnnn2)cc1S(=O)(=O)NC1CC1	none
Cc1ccc(S(=O)(=O)Nc2cc(C(F)(F)F)ccc2N2CCOCC2)cc1	none
CC1CCCC(NC(=O)COC(=O)c2ccccc2NC(=O)c2ccco2)C1C (stereo not given)	OXTR potentiator 10 | OXTR pot cf inactive
Cc1cccc(NC(=O)c2ccc(NC(=O)CC3SC(N4CCCC4)=NC3=O)cc2)n1 (stereo not given)	none (no result: TRPML3 agonist, zfTRPN1 agonist)
CC(=O)Nc1ccc(S(=O)(=O)N(C)CC(=O)N/N=C/c2cccc(O)c2)cc1	OXTR potentiator 15 | OXTR pot cf inactive
NS(=O)(=O)c1ccc(-c2ccc(/C=N/Nc3ccc(C(=O)O)cc3)o2)cc1	none
CC(=O)N1CCN(C(=O)C(Cc2c[nH]c3ccccc23)NC(=O)c2ccccc2Cl)CC1 (stereo not given)	OXTR potentiator 15 (no result: TRPML3 agonist, zfTRPN1 agonist) | OXTR pot cf inactive
COc1ccc(C2SCCN2C(=S)Nc2ccc(F)cc2)cc1 (stereo not given)	none
CCOC(=O)C1=C(CNCCOc2ccc(OC)cc2)NC(=O)NC1c1ccc2c(c1)OCO2 (stereo not given)	OXTR potentiator 10 | OXTR pot cf inactive
COc1ccc(Nc2nnc(-c3ccc(C)cc3)c3ccccc23)cc1C(=O)N1CCCCC1	OXTR potentiator 17 | OXTR pot cf inactive
Cc1cn([C@H]2C[C@H](O)[C@@H](COS(=O)(=O)O)O2)c(=O)[nH]c1=O	OXTR potentiator 14 (no result: TRPML3 agonist, zfTRPN1 agonist) | OXTR pot cf inactive
CC(=O)c1sc(NC(=O)C=C(C)C)nc1C	OXTR potentiator 9.1 | OXTR pot cf inactive
O=c1cnnc(N/N=C/c2ccc3c(c2)OCO3)[nH]1	OXTR potentiator 10 | OXTR pot cf inactive
O=C(c1ccc(S(=O)(=O)Nc2cccc(C(F)(F)F)c2)cc1)N1CCOCC1	none (no result: TRPML3 agonist, zfTRPN1 agonist)
CCOc1cccc(C2C(C#N)=C(N)Oc3cc(C)[nH]c(=O)c32)c1OCC (stereo not given)	none
CC(C)CNC(=O)CC(=O)N/N=C/c1ccc(F)cc1	OXTR potentiator 12 | OXTR pot cf inactive
Clc1ccc(-c2nnc(SCc3nc(-c4ccccc4)no3)o2)cc1	none
CCCN1C(=O)C2C(C(=O)Nc3cccc(OC)c3)C3C=CC2(O3)C1C(=O)NC1CCCCC1 (stereo not given)	none
Cc1ccc(OCCOC(=O)c2nc3nccc(C)n3n2)cc1	none
O=C(NC(c1ccccc1)c1ccccc1)C1CCCC1	OXTR potentiator 12 | OXTR pot cf inactive
Cc1ccc(-n2nc3c(N4CCN(c5ccccc5)CC4)nnc(C)c3c2C)cc1	none (no result: V1R ag counter, OXTR agonist, OXTR potentiator)
